Measured values as given in ChEMBL document CHEMBL5543163, “Druglike, 18F-labeled PET Tracers Targeting Fibroblast Activation Protein” (J Med Chem, 2024).

Legend:
Prolyl endopeptidase = target: T1, Prolyl endopeptidase (Homo sapiens, UniProt P48147); test: Inhibition of PREP (unknown origin)
T1 sequence (P48147 whole entry): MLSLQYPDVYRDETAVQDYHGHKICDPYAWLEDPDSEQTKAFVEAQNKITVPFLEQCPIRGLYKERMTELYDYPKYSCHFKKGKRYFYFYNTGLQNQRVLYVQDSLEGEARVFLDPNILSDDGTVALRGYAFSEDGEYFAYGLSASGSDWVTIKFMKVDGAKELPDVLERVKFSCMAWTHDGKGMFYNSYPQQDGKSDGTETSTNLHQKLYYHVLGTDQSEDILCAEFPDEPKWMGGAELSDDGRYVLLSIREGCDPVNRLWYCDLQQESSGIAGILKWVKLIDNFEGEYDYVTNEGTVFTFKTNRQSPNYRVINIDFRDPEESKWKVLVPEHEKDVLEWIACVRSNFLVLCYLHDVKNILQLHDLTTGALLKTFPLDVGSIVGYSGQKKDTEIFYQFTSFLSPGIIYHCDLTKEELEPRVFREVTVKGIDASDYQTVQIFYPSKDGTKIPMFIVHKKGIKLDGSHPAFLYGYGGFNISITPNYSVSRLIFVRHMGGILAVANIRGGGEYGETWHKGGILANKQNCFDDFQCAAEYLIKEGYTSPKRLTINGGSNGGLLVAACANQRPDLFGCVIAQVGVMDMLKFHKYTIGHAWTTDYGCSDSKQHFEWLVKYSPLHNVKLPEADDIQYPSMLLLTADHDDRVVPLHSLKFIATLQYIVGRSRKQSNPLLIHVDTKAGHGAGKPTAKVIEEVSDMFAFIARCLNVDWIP

Prolyl endopeptidase FAP = target: T2, Prolyl endopeptidase FAP (Homo sapiens, UniProt Q12884); test: Inhibition of FAP (unknown origin)
T2 sequence (Q12884 whole entry): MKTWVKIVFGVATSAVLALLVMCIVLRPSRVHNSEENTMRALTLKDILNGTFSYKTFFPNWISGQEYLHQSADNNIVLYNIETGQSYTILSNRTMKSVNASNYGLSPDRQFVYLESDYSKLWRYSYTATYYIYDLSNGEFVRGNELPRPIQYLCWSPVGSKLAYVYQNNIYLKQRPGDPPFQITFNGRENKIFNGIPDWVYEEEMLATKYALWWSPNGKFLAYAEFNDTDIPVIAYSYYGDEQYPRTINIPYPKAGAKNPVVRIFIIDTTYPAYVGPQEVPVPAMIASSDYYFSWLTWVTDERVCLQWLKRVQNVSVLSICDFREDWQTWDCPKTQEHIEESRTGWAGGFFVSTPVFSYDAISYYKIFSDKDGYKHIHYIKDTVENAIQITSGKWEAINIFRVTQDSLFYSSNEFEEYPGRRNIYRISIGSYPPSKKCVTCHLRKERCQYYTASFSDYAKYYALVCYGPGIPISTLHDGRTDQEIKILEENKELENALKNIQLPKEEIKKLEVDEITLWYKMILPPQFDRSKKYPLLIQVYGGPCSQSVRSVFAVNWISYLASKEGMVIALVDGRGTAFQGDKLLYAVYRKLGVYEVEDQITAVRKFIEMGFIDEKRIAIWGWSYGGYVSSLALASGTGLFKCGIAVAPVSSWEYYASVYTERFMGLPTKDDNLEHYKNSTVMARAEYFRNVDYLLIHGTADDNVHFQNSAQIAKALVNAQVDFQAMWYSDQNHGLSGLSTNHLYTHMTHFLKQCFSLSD

[1] = Stability in CD1 mouse plasma assessed as drug degradation at 185 kBq measured upto 60 mins by radio-HPLC analysis; type: ADME, cell-free; conditions: 1 h
Procedure, shortened: (§1)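 Radiotracer was incubated at 37 °C for up to 60 min in PBS (0.01 M, pH 7.4) or in mouse plasma. Samples were deproteinized with an equal volume of cold ACN and centrifuged. The supernatant was analyzed by radio-HPLC with 30 s fractions γ-counted to give the intact fraction. Triplicates.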

[2] = Drug uptake in blood of female nude mouse harboring null mutation of CD1 antigen complex at 5.1 to 7.4 MBq, iv measured after 15 to 60 mins by gamma counter analysis; type: ADME, organism-based; conditions: in vivo, dose lower 5.1 MBq, time lower 15 min, dose upper 7.4 MBq, time upper 60 min
Procedure, shortened: (§2)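 Female CD1 nude mice, 6–8 weeks old (20–25 g), received the radiotracer through the lateral tail vein. At 15, 30 and 60 min p.i. (n = 3 per time point) blood was drawn by cardiac puncture and the animals were euthanized. Organs were excised, weighed and γ-counted. Uptake is expressed as %ID/g.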

[3] = Ratio of drug level in tumor to blood of female nude mouse harboring null mutation of CD1 antigen complex xenografted with human U-87 MG cells at 5 to 7.4 MBq, iv measured at 60 mins postinjection by gamma counter analysis; type: ADME, organism-based; conditions: tumour, 1 h, dose 5-7.4 MBq
Procedure, shortened: (§3)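 Subcutaneous U-87MG xenografts (5×10^6 cells in DPBS, hind flank) were grown in female CD1 nude mice to about 200 mm3. After tail-vein radiotracer injection and a 60 min dynamic PET scan, tissues were harvested at 60 min p.i. and γ-counted (%ID/g). Tumor-to-tissue ratios are means ± SD of individual ratios, n=4 per tracer.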

[4] = Drug uptake in tibia of female nude mouse harboring null mutation of CD1 antigen complex xenografted with human U-87 MG cells at 5 to 7.4 MBq, iv measured after 60 mins by gamma counter analysis; type: ADME, organism-based; conditions: in vivo, 1 h, dose 5-7.4 MBq
[5] = Drug uptake in tumor of female nude mouse harboring null mutation of CD1 antigen complex xenografted with human U-87 MG cells with increased FAP positive tumor area at 5 to 7.4 MBq, iv measured after 60 mins by immunohistochemistry analysis; type: ADME, organism-based, Neoplasm; conditions: in vivo, 1 h, dose 5-7.4 MBq
[6] = Drug uptake in large intestine of female nude mouse harboring null mutation of CD1 antigen complex assessed as increase in renal excretion at 5.1 to 7.4 MBq, iv measured at 60 mins by gamma counter analysis; type: ADME, organism-based; conditions: in vivo, 1 h, dose 5.1-7.4 MBq; procedure, shortened: as §2
[7] = Ratio of drug level in tumor to small intestine of female nude mouse harboring null mutation of CD1 antigen complex xenografted with human U-87 MG cells at 5 to 7.4 MBq, iv measured at 60 mins postinjection by gamma counter analysis; type: ADME, organism-based; conditions: in vivo, 1 h, dose 5-7.4 MBq; procedure, shortened: as §3
[8] = Drug uptake in intestine of female nude mouse harboring null mutation of CD1 antigen complex at 5.1 to 7.4 MBq, iv measured after 15 to 60 mins by gamma counter analysis; type: ADME, organism-based; conditions: in vivo, dose lower 5.1 MBq, time lower 15 min, dose upper 7.4 MBq, time upper 60 min; procedure, shortened: as §2
[9] = Stability in PBS assessed as compound remaining at 185 kBq measured upto 60 mins by radio-HPLC analysis; type: physicochemical; conditions: read-out: Stability; procedure, shortened: as §1
[10] = Stability in PBS assessed as drug degradation at 185 kBq measured upto 60 mins by radio-HPLC analysis; type: physicochemical; conditions: buffer, 1 h; procedure, shortened: as §1
[11] = Drug uptake in tumor of female nude mouse harboring null mutation of CD1 antigen complex xenografted with human U-87 MG cells at 5 to 7.4 MBq, iv measured at 60 mins by PET/CT analysis; type: ADME, organism-based, Neoplasm; conditions: in vivo, 1 h, dose 5-7.4 MBq
Procedure, shortened: (§4)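 U-87MG xenografts (5×10^6 cells, subcutaneous flank) were grown in female CD1 nude mice to about 200 mm3. Dynamic whole-body PET over 60 min p.i. was followed by CT. Images were reconstructed with OSEM 3D and expressed as %ID/mL to give time-activity curves. For blocking, the FAP inhibitor (5 mg/kg) was given via the tail vein 30 min before the tracer; n=4.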

[12] = Drug uptake in tumor of female nude mouse harboring null mutation of CD1 antigen complex xenografted with human U-87 MG cells at 5 to 7.4 MBq, iv measured after 60 mins by autoradiography; type: ADME, organism-based, Neoplasm; conditions: in vivo, 1 h, dose 5-7.4 MBq
Procedure, shortened: (§5)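 Right after imaging and γ-counting, tumors from HT29 or U-87MG xenografts were snap-frozen and embedded in OCT. Sections of 100 µm were exposed overnight to phosphor screens. Non-blocked tumors were compared with tumors from mice pre-injected with the FAP inhibitor.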

[13] = Drug uptake in tumor of female nude mouse harboring null mutation of CD1 antigen complex xenografted with human U-87 MG cells at 5 to 7.4 MBq, iv pretreated with (S)-N-(2-(2-cyano-4,4-difluoropyrrolidin-1-yl)-2-oxoethyl)quinoline-4-carboxamide for 30 mins followed by radioligand addition and measured measured after 60 mins by PET/CT analysis; type: ADME, organism-based, Neoplasm; conditions: in vivo, 1 h, dose 5-7.4 MBq; procedure, shortened: as §4
[14] = Drug uptake in liver of female nude mouse harboring null mutation of CD1 antigen complex at 5.1 to 7.4 MBq, iv measured after 15 to 60 mins by gamma counter analysis; type: ADME, organism-based; conditions: in vivo, dose lower 5.1 MBq, time lower 15 min, dose upper 7.4 MBq, time upper 60 min; procedure, shortened: as §2
[15] = Ratio of drug level in tumor to liver of female nude mouse harboring null mutation of CD1 antigen complex xenografted with human U-87 MG cells at 5 to 7.4 MBq, iv measured at 60 mins postinjection by gamma counter analysis; type: ADME, organism-based; conditions: in vivo, 1 h, dose 5-7.4 MBq; procedure, shortened: as §3
[16] = Drug uptake in skull of female nude mouse harboring null mutation of CD1 antigen complex xenografted with human U-87 MG cells at 5 to 7.4 MBq, iv measured after 60 mins by gamma counter analysis; type: ADME, organism-based; conditions: in vivo, 1 h, dose 5-7.4 MBq
[17] = Stability in CD1 mouse plasma assessed as compound remaining at 185 kBq measured upto 60 mins by radio-HPLC analysis; type: ADME, cell-free; conditions: read-out: Stability; procedure, shortened: as §1
[18] = Stability in female nude mouse harboring null mutation of CD1 antigen complex assessed as compound remaining at 5.1 to 7.4 MBq, iv measured at 60 mins by radio-HPLC analysis; type: ADME, organism-based; conditions: in vivo, dose 5.1-7.4 MBq, read-out: Stability
Procedure, shortened: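 Female CD1 nude mice received 5.1–7.4 MBq i.v. EDTA blood collected at 15, 30 and 60 min p.i. (n=3 per time point) was centrifuged to plasma, deproteinized with cold ACN and centrifuged. The supernatant was analyzed by radio-HPLC with 30 s fractions γ-counted to give the percent intact tracer.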

[19] = Drug uptake in urinary bladder of female nude mouse harboring null mutation of CD1 antigen complex assessed as increase in renal excretion at 5.1 to 7.4 MBq, iv measured after 15 to 60 mins by gamma counter analysis; type: ADME, organism-based; conditions: in vivo, dose lower 5.1 MBq, time lower 15 min, dose upper 7.4 MBq, time upper 60 min; procedure, shortened: as §2
[20] = Ratio of drug level in tumor to muscle of female nude mouse harboring null mutation of CD1 antigen complex xenografted with human U-87 MG cells at 5 to 7.4 MBq, iv measured at 60 mins postinjection by gamma counter analysis; type: ADME, organism-based; conditions: in vivo, 1 h, dose 5-7.4 MBq; procedure, shortened: as §3
[21] = Drug uptake in tumor of female nude mouse harboring null mutation of CD1 antigen complex xenografted with FAP-negative human HT-29 cells at 5 to 7.4 MBq, iv measured after 60 mins by autoradiography; type: ADME, organism-based, Neoplasm; conditions: in vivo, 1 h, dose 5-7.4 MBq; procedure, shortened: as §5
[22] = Drug uptake in bone structures of female nude mouse harboring null mutation of CD1 antigen complex xenografted with human U-87 MG cells at 5 to 7.4 MBq, iv measured after 60 mins by gamma counter analysis; type: ADME, organism-based, Bone element; conditions: in vivo, 1 h, dose 5-7.4 MBq
[23] = Drug uptake in tumor of female nude mouse harboring null mutation of CD1 antigen complex xenografted with human HT-29 cells with decreased FAP positive tumor area at 5 to 7.4 MBq, iv measured after 60 mins by immunohistochemistry analysis; type: ADME, organism-based, Neoplasm; conditions: in vivo, 1 h, dose 5-7.4 MBq
[24] = Drug uptake in kidney of female nude mouse harboring null mutation of CD1 antigen complex assessed as increase in renal excretion at 5.1 to 7.4 MBq, iv measured after 15 to 60 mins by gamma counter analysis; type: ADME, organism-based; conditions: in vivo, dose lower 5.1 MBq, time lower 15 min, dose upper 7.4 MBq, time upper 60 min; procedure, shortened: as §2
[25] = Octanol/water partition coefficient, logD of compound at 74 kBq incubated for 2 mins by gamma counter method; type: physicochemical
Procedure, shortened: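 Octanol and PBS phases were mixed and vortexed for 2 min, then centrifuged at 3,000 rpm for 10 min. Aliquots of 0.5 mL from each phase were γ-counted and corrected for mass and density. LogD was taken as log10 of the octanol/PBS radioactivity ratio.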

Compound `CN(CC(=O)O)C1(CCCCNCCNc2c(NCCCCOc3ccc4nccc(C(=O)NCC(=O)N5CC(F)(F)C[C@H]5C#N)c4c3)c(=O)c2=O)CN(CC(=O)O)CCN(CC(=O)O)C1` has an IC50 (Prolyl endopeptidase) of 1700 nM and an IC50 (Prolyl endopeptidase FAP) of 0.8 nM.

In the case of `[2H]C([2H])([18F])[N+](C)(C)CCCOc1ccc2nccc(C(=O)NCC(=O)N3CC(F)(F)C[C@H]3C#N)c2c1`, the Stability [1] is reported as “Stable”, the Drug uptake [2] is reported as 0.24 % ID/g and the Ratio [3] is reported as 6.35. The Drug uptake [4] was 4.33 % ID/g, the Drug uptake [5] was “Active” and the Drug uptake [6] was 0.38 % ID/g. The Ratio [7] was 2.43, the Drug uptake [8] was “Active” and the remaining at 1 h, 185 kBq [9] was > 70%. The Stability [10] was “Stable”, the Drug uptake [11] was 10.16 %ID/ml and the Drug uptake [12] was “Active”. The Drug uptake [13] was “Not Active”, the Drug uptake [14] was “Active” and the Ratio [15] was 4.77. The Drug uptake [16] was “Active”, the remaining at 1 h, 185 kBq [17] was > 70% and the remaining at 1 h [18] was 56.5%. The Drug uptake [19] was “Active”, the Ratio [20] was 6.54 and the Drug uptake [21] was “Active”. The Drug uptake [22] was “Active”, the Drug uptake [23] was “Not Active” and the Drug uptake [24] was “Active”. The logD at 2 min [25] was -1.77.
